Assay results from ChEMBL document CHEMBL4138180, “neo-Clerodane Diterpenoids from Salvia polystachya Stimulate the Expression of Extracellular Matrix Components in Human Dermal Fibroblasts” (2017).
Calls of active or inactive are those of the source. No cut-off for these calls is given here.

Assays:
[1] = test system: NHDF; assay: Upregulation of COL1A1 mRNA expression in HDF at 0.29 to 29.3 uM after 48 hrs by RT-PCR analysis; assay type: functional, cell-based; conditions: Homo sapiens
Procedure, shortened: (§1)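 Primary dermal fibroblasts from surgical biopsies, collagenase-dissociated and grown in L15 with 10% FBS at 37 °C. Total RNA (1 μg) was reverse-transcribed with oligo dT. PCR ran 30 cycles and products were run on 1.5% agarose. Bands were quantified and normalized to GAPDH, giving fold over the basal-medium control as mean ± SD, with one-way ANOVA.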

[2] = test system: NHDF; assay: Upregulation of […] mRNA expression in HDF at 0.29 uM after 48 hrs by RT-PCR analysis relative to control; assay type: functional, Homo sapiens; procedure, shortened: as §1
[3] = test system: Candida albicans; assay: Antifungal activity against Candida albicans ATCC 10235 at 0.5 to 8 ug after 24 hrs by agar disc diffusion method; assay type: functional, organism-based
Procedure, shortened: (§2)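 Qualitative disk diffusion on potato dextrose agar. Fungal inoculum at a final 10^5 CFU mL−1. Disks carried 8, 4, 2, 1 and 0.5 μg of compound in DMSO. Incubated aerobically at 37 °C for 24 h. Growth-inhibition zone measured by caliper. Amphotericin B and DMSO disks served as controls.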

[4] = test system: Nakaseomyces glabratus; assay: Antifungal activity against Candida glabrata CBS 138 at 0.5 to 8 ug after 24 hrs by agar disc diffusion method; assay type: functional, organism-based; procedure, shortened: as §2
[5] = test system: NHDF; assay: Inhibition of elastin mRNA expression in HDF at 0.29 to 29.3 uM after 48 hrs by RT-PCR analysis; assay type: functional, cell-based; conditions: Homo sapiens; procedure, shortened: as §1
[6] = test system: Escherichia coli; assay: Antibacterial activity against Escherichia coli at 0.5 to 8 ug after 18 hrs by agar disc diffusion method; assay type: functional, organism-based
Procedure, shortened: (§3)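 Bacteria suspended in saline at 10^8 CFU mL−1; 0.1 mL spread on nutrient agar (pH 6.8). Filter-paper disks carrying 8, 4, 2, 1 and 0.5 μg of compound (in DMSO) placed on the plates. Incubated aerobically at 37 °C for 18 h. Inhibition zone measured by caliper. Ampicillin and DMSO disks served as controls.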

[7] = test system: NHDF; assay: Upregulation of […] mRNA expression in HDF at 2.93 uM after 48 hrs by RT-PCR analysis relative to control; assay type: functional, Homo sapiens; procedure, shortened: as §1
[8] = test system: NHDF; assay: Upregulation of COL5A1 mRNA expression in HDF at 2.93 uM after 48 hrs by RT-PCR analysis relative to control; assay type: functional, Homo sapiens; procedure, shortened: as §1
[9] = test system: NHDF; assay: Upregulation of elastin mRNA expression in HDF at 0.29 to 29.3 uM after 48 hrs by RT-PCR analysis relative to control; assay type: functional, Homo sapiens; procedure, shortened: as §1
[10] = test system: Bacillus sp.; assay: Antibacterial activity against Bacillus sp. at 0.5 to 8 ug after 18 hrs by agar disc diffusion method; assay type: functional, organism-based; procedure, shortened: as §3
[11] = test system: NHDF; assay: Upregulation of COL1A1 mRNA expression in HDF at 100 uM after 48 hrs by RT-PCR analysis; assay type: functional, cell-based; conditions: Homo sapiens
Procedure, shortened: (§4)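 Positive control: ascorbic acid at 100 μM in basal medium (L15 Leibovitz, 10% FBS, antibiotics) added to normal human dermal fibroblasts at 70% confluence, 48 h, 37 °C. Total RNA reverse-transcribed with oligo dT, PCR 30 cycles, bands on 1.5% agarose quantified and normalized to GAPDH mRNA. Mean ± SD versus basal-medium control, one-way ANOVA.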

[12] = test system: NHDF; assay: Upregulation of elastin mRNA expression in HDF at 100 uM after 48 hrs by RT-PCR analysis; assay type: functional, cell-based; conditions: Homo sapiens; procedure, shortened: as §4
[13] = test system: NHDF; assay: Upregulation of elastin mRNA expression in HDF at 0.29 to 29.2 uM after 48 hrs by RT-PCR analysis; assay type: functional, cell-based; conditions: Homo sapiens
Procedure, shortened: (§5)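 Normal human dermal fibroblasts from plastic-surgery biopsies, collagenase-disaggregated, grown in L15 Leibovitz with 10% FBS and penicillin/streptomycin at 37 °C. At 70% confluence refed with medium containing 0.26−0.29, 2.56−2.93 or 25.6−29.3 μM compound for 48 h. Total RNA, oligo-dT RT-PCR, 30 cycles, agarose gel band densitometry normalized to GAPDH. Fold versus basal-medium control, mean ± SD, one-way ANOVA.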

[14] = test system: NHDF; assay: Upregulation of COL1A1 mRNA expression in HDF at 29.2 uM after 48 hrs by RT-PCR analysis relative to control; assay type: functional, Homo sapiens; procedure, shortened: as §5
[15] = test system: NHDF; assay: Inhibition of elastin mRNA expression in HDF at 0.29 to 29.2 uM after 48 hrs by RT-PCR analysis; assay type: functional, cell-based; conditions: Homo sapiens; procedure, shortened: as §5
[16] = test system: NHDF; assay: Upregulation of COL1A1 mRNA expression in HDF at 0.28 uM after 48 hrs by RT-PCR analysis relative to control; assay type: functional, Homo sapiens; procedure, shortened: as §5
[17] = test system: NHDF; assay: Upregulation of COL5A1 mRNA expression in HDF at 0.28 uM after 48 hrs by RT-PCR analysis relative to control; assay type: functional, Homo sapiens; procedure, shortened: as §5
[18] = test system: NHDF; assay: Inhibition of elastin mRNA expression in HDF at 0.28 to 27.9 uM after 48 hrs by RT-PCR analysis; assay type: functional, cell-based; conditions: Homo sapiens; procedure, shortened: as §5
[19] = test system: NHDF; assay: Upregulation of […] mRNA expression in HDF at 0.28 to 27.9 uM after 48 hrs by RT-PCR analysis relative to control; assay type: functional, Homo sapiens; procedure, shortened: as §5
[20] = test system: NHDF; assay: Upregulation of elastin mRNA expression in HDF at 0.28 to 27.9 uM after 48 hrs by RT-PCR analysis relative to control; assay type: functional, Homo sapiens; procedure, shortened: as §5

Question: What does the source list for C[C@]12C[C@H](c3ccoc3)OC(=O)[C@H]1CC[C@@]13COC(=O)C1=CC=C[C@H]32?
Answer: Activity [1]: inactive; fold change (FC) [2]: 2.5; Activity [3]: inactive; Activity [4]: inactive; inhibition [5]: inactive; Activity [6]: inactive; fold change (FC) [7]: 3.4; fold change (FC) [8]: 2.5; fold change (FC) [9]: 2.1 - 3.4; Activity [10]: inactive

Question: How did the Activity [11] turn out when O=C1O[C@H]([C@@H](O)CO)C(O)=C1O was run?
Answer: Its Activity is “Active”.

Question: What about the Activity [12] of the same molecule?
Answer: Its Activity is “Active”.

Question: For C[C@@H]1[C@H]2C[C@@]34COC(=O)[C@H]3CC=C[C@H]4[C@@]13C[C@H](c1ccoc1)O[C@H]3O2, which Activity [13] is on record?
Answer: Its Activity is “Active”.

Question: What about the “fold change (FC)” value [14] of the same molecule?
Answer: Its value is 1.6.

Question: And the inhibition [15]?
Answer: Its inhibition is “inactive”.

Question: With C[C@@H]1[C@H]2C[C@@]34COC(=O)[C@H]3C[C@H]3O[C@H]3[C@H]4[C@@]13C[C@H](c1ccoc1)O[C@H]3O2 as the molecule, how does the “fold change (FC)” value [16] read?
Answer: The value was 1.6.

Question: And the “fold change (FC)” value [17]?
Answer: Its value is 2.2.

Question: What about the Activity [3] of the same molecule?
Answer: The Activity was “inactive”.

Question: What about the Activity [4] of the same molecule?
Answer: Its Activity is “inactive”.

Question: What about the inhibition [18] of the same molecule?
Answer: Its inhibition is “inactive”.

Question: What about the “fold change (FC)” value [19] of the same molecule?
Answer: Its value is 2.1 - 2.5.

Question: And the Activity [6]?
Answer: The Activity was “inactive”.

Question: And the “fold change (FC)” value [20]?
Answer: Its value is 2.7 - 3.2.

Question: And the Activity [10]?
Answer: The Activity was “inactive”.
